In ChEMBL document CHEMBL1155849, “Cadinane sesquiterpenes from the leaves of Eupatorium adenophorum” (J Nat Prod, 2008):

Columns and labels:
Assay type in all cases: functional, cell-based
[1] = tested on: HCT-8; assay: Cytotoxicity against human HCT8 cells by MTT assay
Outline: (§1)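 Cell proliferation was read out by MTT. The lines were HCT-8 (colon), Bel-7402 (hepatoma) and A2780 (ovarian), all of human origin. Values are reported as IC50.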

[2] = tested on: Bel-7402; assay: Cytotoxicity against human Bel7402 cells by MTT assay; outline: as §1
[3] = tested on: A2780; assay: Cytotoxicity against human A2780 cells by MTT assay; outline: as §1

`CC1=C[C@H]2[C@@H](CC1)[C@H](C)C[C@H](O)[C@@]2(O)C(C)C` showed an IC50 [1] of 2 µM, an IC50 [2] of 1.7 µM and an IC50 [3] of 1.7 µM.
With `CC1=C[C@@H]2C3=C(C)COO[C@@]3(O)C[C@@H](C)[C@@H]2CC1=O` the IC50 [1] was over 5 µM, the IC50 [2] was over 5 µM and the IC50 [3] was over 5 µM.
Work on `CC1=C[C@@H]2C3=C(C)C(=O)O[C@H]3C[C@@H](C)[C@@H]2CC1=O` yielded an IC50 [1] of over 5 µM, an IC50 [2] of over 5 µM and an IC50 [3] of over 5 µM.
For `CC1=C[C@@H]2C3=C(C)C(=O)O[C@]3([C@@]34C[C@@H](C)[C@@H]5CC(=O)C(C)=C[C@@H]5C3=C(C)C(=O)O4)C[C@@H](C)[C@@H]2CC1=O`, the IC50 [1] was over 5 µM, the IC50 [2] was over 5 µM and the IC50 [3] was over 5 µM.
